Test results published in ChEMBL document CHEMBL1124412, “Long acting dihydropyridine calcium antagonists. 2. 2-[2-Aminoheterocycloethoxy]methyl derivatives” (J Med Chem, 1989).

test system: Canis familiaris; test: Percent decrease in coronary vascular resistance in dogs at 150 u/kg intravenous dose; assay type: functional, Canis lupus familiaris
Method in brief: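 Anaesthetized beagle dogs were implanted with catheters for blood pressure, left ventricular pressure and intravenous dosing, and given 150 µg/kg i.v. Coronary blood flow was measured by hydrogen clearance with platinum electrodes in the coronary sinus and femoral artery, and cardiac output by thermodilution. Coronary vascular resistance was derived from these measurements, and the duration-of-action half-life was followed in hours.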

Structure (SMILES) | Decrease in CVR [%]
CCO/C(O)=C1\C(COCCNc2ccnc(O)n2)=NC(C)=C(C(=O)OC)C1c1cccc(Cl)c1Cl (stereo unspecified) | 62
CCO/C(O)=C1\C(COCCNc2nccc(O)n2)=NC(C)=C(C(=O)OC)C1c1cccc(Cl)c1Cl (stereo unspecified) | 70
CCO/C(O)=C1\C(COCCNc2n[nH]c(N)n2)=NC(C)=C(C(=O)OC)C1c1cccc(Cl)c1Cl (stereo unspecified) | 70
CCO/C(O)=C1\C(COCCNc2noc(N)n2)=NC(C)=C(C(=O)OC)C1c1cccc(Cl)c1Cl (stereo unspecified) | 76
COC(=O)C1=C(C)NC(C)=C(C(=O)OC)C1c1ccccc1[N+](=O)[O-] [NIFEDIPINE] | 77

organism: Cavia porcellus; test: In vitro assessment of negative inotropy in the isolated Langendorff perfused guinea pig heart; assay type: functional

Structure (SMILES) | pIC25
CCO/C(O)=C1\C(COCCNc2nccnc2Cl)=NC(C)=C(C(=O)OC)C1c1cccc(Cl)c1Cl (stereo unspecified) | 7.4
CCO/C(O)=C1\C(COCCNC2=NC(=O)C(C)(C)N2)=NC(C)=C(C(=O)OC)C1c1cccc(Cl)c1Cl (stereo unspecified) | 6.2
CCO/C(O)=C1\C(COCCNc2cc(NC)ncn2)=NC(C)=C(C(=O)OC)C1c1cccc(Cl)c1Cl (stereo unspecified) | 7.2
CCO/C(O)=C1\C(COCCNc2ccnc(O)n2)=NC(C)=C(C(=O)OC)C1c1cccc(Cl)c1Cl (stereo unspecified) | 6.7
CCO/C(O)=C1\C(COCCNc2n[nH]c(N)n2)=NC(C)=C(C(=O)OC)C1c1ccccc1Cl (stereo unspecified) | 6.2
CCO/C(O)=C1\C(COCCNc2cc(O)ncn2)=NC(C)=C(C(=O)OC)C1c1cccc(Cl)c1Cl (stereo unspecified) | 7.2
CCO/C(O)=C1\C(C)=NC(COCCNc2n[nH]c(N)n2)=C(C(=O)OC)C1c1cccc(Cl)c1Cl (stereo unspecified) | 5.5
CCO/C(O)=C1\C(COCCNc2nccc(O)n2)=NC(C)=C(C(=O)OC)C1c1cccc(Cl)c1Cl (stereo unspecified) | 6.7
CCO/C(O)=C1\C(COCCNc2n[nH]c(N)n2)=NC(C)=C(C(=O)OC)C1c1cccc(Cl)c1Cl (stereo unspecified) | 6.3
CCO/C(O)=C1\C(COCCNc2nc(N)n(C)n2)=NC(C)=C(C(=O)OC)C1c1cccc(Cl)c1Cl (stereo unspecified) | 6.8
CCO/C(O)=C1\C(COCCNc2noc(N)n2)=NC(C)=C(C(=O)OC)C1c1cccc(Cl)c1Cl (stereo unspecified) | 7.3
CCO/C(O)=C1\C(COCCNc2n[nH]c(N)n2)=NC(C)=C(C(=O)OC)C1c1cccc(C(F)(F)F)c1Cl (stereo unspecified) | 6.3
CCO/C(O)=C1\C(COCCNc2nc(O)cs2)=NC(C)=C(C(=O)OC)C1c1cccc(Cl)c1Cl (stereo unspecified) | 6.1
CCO/C(O)=C1\C(COCCNc2n[nH]c(O)n2)=NC(C)=C(C(=O)OC)C1c1cccc(Cl)c1Cl (stereo unspecified) | 6.4
CCOC(=O)NC(=S)NCCOCC1=C(C(=O)OCC)C(c2cccc(Cl)c2Cl)/C(=C(\O)OC)C(C)=N1 (stereo unspecified) | 6.2
CCO/C(O)=C1\C(COCCNc2n[nH]c(N)n2)=NC(C)=C(C(=O)OC)C1c1cccnc1Cl (stereo unspecified) | 6
CCO/C(O)=C1\C(COCCNc2nc(O)cc(-c3ccccc3)n2)=NC(C)=C(C(=O)OC)C1c1cccc(Cl)c1Cl (stereo unspecified) | 6.9
CCO/C(O)=C1\C(COCCNc2nccnc2NC)=NC(C)=C(C(=O)OC)C1c1cccc(Cl)c1Cl (stereo unspecified) | 7
CCO/C(O)=C1\C(COCCNc2cc(Cl)ncn2)=NC(C)=C(C(=O)OC)C1c1cccc(Cl)c1Cl (stereo unspecified) | 7.7
CCO/C(O)=C1\C(COCC/N=C(/N)S)=NC(C)=C(C(=O)OC)C1c1cccc(Cl)c1Cl (stereo unspecified) | 7.2
CCO/C(O)=C1\C(COCCNc2n[s+]([O-])nc2N)=NC(C)=C(C(=O)OC)C1c1cccc(Cl)c1Cl (stereo unspecified) | 7
CCO/C(O)=C1\C(COCCNc2n[s+]([O-])nc2OC)=NC(C)=C(C(=O)OC)C1c1cccc(Cl)c1Cl (stereo unspecified) | 7.1
COC(=O)C1=C(C)NC(C)=C(C(=O)OC)C1c1ccccc1[N+](=O)[O-] [NIFEDIPINE] | 7.5

organism: Rattus norvegicus; test: Concentration required to inhibit calcium-induced constriction of potassium-depolarized rat aorta by 50%; assay type: functional

Structure (SMILES) | IC50 [nM]
CCO/C(O)=C1\C(COCCNC2=NC(=O)C(C)(C)N2)=NC(C)=C(C(=O)OC)C1c1cccc(Cl)c1Cl (stereo unspecified) | 20
CCO/C(O)=C1\C(COCCNc2ccnc(O)n2)=NC(C)=C(C(=O)OC)C1c1cccc(Cl)c1Cl (stereo unspecified) | 1.58
CCO/C(O)=C1\C(COCCNc2nc(N)n(C)n2)=NC(C)=C(C(=O)OC)C1c1cccc(Cl)c1Cl (stereo unspecified) | 3.98
CCO/C(O)=C1\C(COCCNc2n[nH]c(N)n2)=NC(C)=C(C(=O)OC)C1c1cccc(Cl)c1 (stereo unspecified) | 126
CCO/C(O)=C1\C(COCCNc2nc(O)cs2)=NC(C)=C(C(=O)OC)C1c1cccc(Cl)c1Cl (stereo unspecified) | 20
CCO/C(O)=C1\C(COCCNc2n[nH]c(N)n2)=NC(C)=C(C(=O)OC)C1c1cccnc1Cl (stereo unspecified) | 316
CCO/C(O)=C1\C(COCCNc2nc(O)cc(-c3ccccc3)n2)=NC(C)=C(C(=O)OC)C1c1cccc(Cl)c1Cl (stereo unspecified) | 7.94
CCO/C(O)=C1\C(COCCNc2nccnc2NC)=NC(C)=C(C(=O)OC)C1c1cccc(Cl)c1Cl (stereo unspecified) | 5.01
CCO/C(O)=C1\C(COCC/N=C(/N)S)=NC(C)=C(C(=O)OC)C1c1cccc(Cl)c1Cl (stereo unspecified) | 1
CCO/C(O)=C1\C(COCCNc2n[s+]([O-])nc2N)=NC(C)=C(C(=O)OC)C1c1cccc(Cl)c1Cl (stereo unspecified) | 15.8
CCO/C(O)=C1\C(COCCNc2n[s+]([O-])nc2OC)=NC(C)=C(C(=O)OC)C1c1cccc(Cl)c1Cl (stereo unspecified) | 10

Results, then the compound that gave them:

IC50 [nM] | Structure (SMILES)
2.51 | CCO/C(O)=C1\C(COCCNc2nccnc2Cl)=NC(C)=C(C(=O)OC)C1c1cccc(Cl)c1Cl (stereo unspecified)
3.16 | CCO/C(O)=C1\C(COCCNc2cc(NC)ncn2)=NC(C)=C(C(=O)OC)C1c1cccc(Cl)c1Cl (stereo unspecified)
20 | CCO/C(O)=C1\C(COCCNc2n[nH]c(N)n2)=NC(C)=C(C(=O)OC)C1c1ccccc1Cl (stereo unspecified)
1.26 | CCO/C(O)=C1\C(COCCNc2cc(O)ncn2)=NC(C)=C(C(=O)OC)C1c1cccc(Cl)c1Cl (stereo unspecified)
100 | CCO/C(O)=C1\C(C)=NC(COCCNc2n[nH]c(N)n2)=C(C(=O)OC)C1c1cccc(Cl)c1Cl (stereo unspecified)
2.51 | CCO/C(O)=C1\C(COCCNc2nccc(O)n2)=NC(C)=C(C(=O)OC)C1c1cccc(Cl)c1Cl (stereo unspecified)
6.31 | CCO/C(O)=C1\C(COCCNc2n[nH]c(N)n2)=NC(C)=C(C(=O)OC)C1c1cccc(Cl)c1Cl (stereo unspecified)
3.16 | CCO/C(O)=C1\C(COCCNc2noc(N)n2)=NC(C)=C(C(=O)OC)C1c1cccc(Cl)c1Cl (stereo unspecified)
3.98 | CCO/C(O)=C1\C(COCCNc2n[nH]c(N)n2)=NC(C)=C(C(=O)OC)C1c1cccc(C(F)(F)F)c1Cl (stereo unspecified)
10 | CCO/C(O)=C1\C(COCCNc2n[nH]c(O)n2)=NC(C)=C(C(=O)OC)C1c1cccc(Cl)c1Cl (stereo unspecified)
31.6 | CCOC(=O)NC(=S)NCCOCC1=C(C(=O)OCC)C(c2cccc(Cl)c2Cl)/C(=C(\O)OC)C(C)=N1 (stereo unspecified)
12.6 | CCO/C(O)=C1\C(COCCNc2cc(Cl)ncn2)=NC(C)=C(C(=O)OC)C1c1cccc(Cl)c1Cl (stereo unspecified)
